Laboratory results reported in ChEMBL document CHEMBL5329156, “Discovery and development of novel substituted monohydrazides as potent antifungal agents” (RSC Med Chem, 2023).
Values after ≈ are worked out from the molar mass of the structure shown.

Key:
Aspergillus nidulans = assay: Antifungal activity against Aspergillus nidulans ATCC 38163 assessed as fungal growth inhibition by double dilution method; assay type: functional
Pichia kudriavzevii = assay: Antifungal activity against Pichia kudriavzevii ATCC 6258 assessed as fungal growth inhibition by double dilution method; assay type: functional
Method in brief: (§1)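 Broth microdilution after CLSI M27-A3/M38-A2 with minor changes. Single colony grown overnight in YPD at 35 °C, 200 rpm. Compound final range 0.06-31.3 µg/mL; incubated 48 h at 35 °C.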

[Candida] auris [1] = Antifungal activity against Candida auris AR Bank # 0384 assessed as fungal growth inhibition by double dilution method; assay type: functional; conditions: Candidozyma auris; method in brief: as §1
Aspergillus fumigatus [2] = assay: Antifungal activity against Aspergillus fumigatus NRRL 5109 assessed as fungal growth inhibition by double dilution method; assay type: functional
J774.A1 = assay: Cytotoxicity against J774A.1 cells assessed as reduction in cell viability at 31.3 microg/ml; assay type: toxicity, cell-based; conditions: mouse, dose 31.3 µg/ml
Method in brief: (§2)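 Cells in DMEM with 10% FBS and 1% Pen/Strep, seeded at 10,000 cells/well and held overnight at 37 °C, 5% CO2. Compounds added at final 31.3-0.12 µg/mL (0.05% DMSO vehicle) for 24 h. Resazurin then added for 6 h; fluorescence read at ex 560/em 590. Triton X-100 1% as positive control; values normalized to vehicle. Run in quadruplicate.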

Candida albicans [3] = assay: Antifungal activity against itraconazole/fluconazole resistant Candida albicans ATCC MYA-1237 assessed as fungal growth inhibition by double dilution method; assay type: functional
Method in brief: (§3)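 Broth microdilution after CLSI M27-A3/M38-A2 with minor modifications. A single colony was grown overnight in YPD at 35 °C with shaking at 200 rpm. Cells were mixed 1:1 with compound (final 0.06-31.3 µg/mL, from DMSO stocks) and incubated 48 h at 35 °C.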

Candida albicans [4] = assay: Antifungal activity against itraconazole/fluconazole resistant Candida albicans ATCC 90819 assessed as fungal growth inhibition by double dilution method; assay type: functional; method in brief: as §3
Nakaseomyces glabratus [5] = assay: Antifungal activity against Candida glabrata ATCC 22019 assessed as fungal growth inhibition by double dilution method; assay type: functional; method in brief: as §1
[6] = Cytotoxicity against human HepG2 cells assessed as cell survival at 31.3 microg/ml relative to control; assay type: toxicity, cell-based; conditions: at 31.3 µg/mL, read-out: Activity; method in brief: as §2
Nakaseomyces glabratus [7] = assay: Antifungal activity against Candida glabrata ATCC 2001 assessed as fungal growth inhibition by double dilution method; assay type: functional; method in brief: as §1
Candida albicans [8] = assay: Antifungal activity against Candida albicans ATCC 64124 assessed as fungal growth inhibition by double dilution method; assay type: functional; method in brief: as §3
Aspergillus flavus = assay: Antifungal activity against Aspergillus flavus ATCC MYA-3631 assessed as fungal growth inhibition by double dilution method; assay type: functional
Candida albicans [9] = assay: Antifungal activity against itraconazole/fluconazole susceptible Candida albicans ATCC MYA-2310 assessed as fungal growth inhibition by double dilution method; assay type: functional; method in brief: as §3
Candida albicans [10] = assay: Antifungal activity against itraconazole/fluconazole resistant Candida albicans ATCC MYA-1003 assessed as fungal growth inhibition by double dilution method; assay type: functional; method in brief: as §3
Cryptococcus neoformans = assay: Antifungal activity against Cryptococcus neoformans ATCC MYA-895 assessed as fungal growth inhibition by double dilution method; assay type: functional; method in brief: as §1
HEK293 = assay: Cytotoxicity against human HEK-293 cells assessed as reduction in cell viability at 31.3 microg/ml; assay type: toxicity, cell-based; conditions: dose 31.3 µg/ml; method in brief: as §2
Aspergillus terreus = assay: Antifungal activity against Aspergillus terreus ATCC MYA-3633 assessed as fungal growth inhibition by double dilution method; assay type: functional
Aspergillus fumigatus [11] = assay: Antifungal activity against Aspergillus fumigatus NRRL 6113 assessed as fungal growth inhibition by double dilution method; assay type: functional
Candida albicans [12] = assay: Antifungal activity against Candida albicans ATCC 10231 assessed as fungal growth inhibition by double dilution method; assay type: functional; method in brief: as §1
Aspergillus fumigatus [13] = assay: Antifungal activity against Aspergillus fumigatus NRRL 163 assessed as fungal growth inhibition by double dilution method; assay type: functional
Candida albicans [14] = assay: Antifungal activity against itraconazole/fluconazole susceptible Candida albicans ATCC MYA-2876 assessed as fungal growth inhibition by double dilution method; assay type: functional; method in brief: as §3
[Candida] auris [15] = Antifungal activity against Candida auris AR Bank # 0390 assessed as fungal growth inhibition by double dilution method; assay type: functional; conditions: Candidozyma auris; method in brief: as §1

O=C(NNc1cccc(F)c1)c1cnccn1
MIC (Aspergillus nidulans): 0.98 mg/L (≈ 4.22 µM) | MIC (Pichia kudriavzevii): 0.49 mg/L (≈ 2.11 µM) | MIC ([Candida] auris [1]): 0.98 mg/L (≈ 4.22 µM) | MIC (Aspergillus fumigatus [2]): > 31.3 mg/L | Activity (J774.A1): Non-Toxic | MIC (Candida albicans [3]): 0.98 mg/L (≈ 4.22 µM) | MIC (Candida albicans [4]): 0.98 mg/L (≈ 4.22 µM) | MIC (Nakaseomyces glabratus [5]): 3.9 mg/L (≈ 16.8 µM) | viability at 31.3 microg/ml [6]: 94% | MIC (Nakaseomyces glabratus [7]): 7.8 mg/L (≈ 33.6 µM) | MIC (Candida albicans [8]): 1.95 mg/L (≈ 8.4 µM) | MIC (Aspergillus flavus): 15.6 mg/L (≈ 67.2 µM) | MIC (Candida albicans [9]): 7.8 mg/L (≈ 33.6 µM) | MIC (Candida albicans [10]): 0.98 mg/L (≈ 4.22 µM) | MIC (Cryptococcus neoformans): 0.12 mg/L (≈ 0.517 µM) | Activity (HEK293): Non-Toxic | MIC (Aspergillus terreus): 0.98 mg/L (≈ 4.22 µM) | MIC (Aspergillus fumigatus [11]): > 31.3 mg/L | MIC (Candida albicans [12]): 0.24 mg/L (≈ 1.03 µM) | MIC (Aspergillus fumigatus [13]): > 31.3 mg/L | MIC (Candida albicans [14]): 3.9 mg/L (≈ 16.8 µM) | MIC ([Candida] auris [15]): 0.98 mg/L (≈ 4.22 µM)
